This passage reports Vmax results from ChEMBL document CHEMBL1121618, “Thymidine phosphorylase. Substrate specificity for 5-substituted 2'-deoxyuridines” (J Med Chem, 1980).

The experiment can be described thus: Ratio of Vmax to that of dThd (Vmax = 0.14). The gist of the method:
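Continuous UV assay of phosphorolysis by a dThd phosphorylase preparation. Initial rates were followed at each nucleoside's Δλmax, the wavelength of maximal nucleoside/base absorbance difference determined per substrate, and converted using Δεmax. Nucleoside was varied from 60–320 μM in 0.1 M potassium phosphate (pH 6.0) with limiting enzyme at 25.0 °C. Vmax was expressed relative to dThd in the same assay.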

Turning to `O=c1ccn([C@H]2C[C@H](O)[C@@H](CO)O2)c(=O)[nH]1`, the Vmax amounted to 0.88.
For `N#Cc1cn([C@H]2C[C@H](O)[C@@H](CO)O2)c(=O)[nH]c1=O`, the Vmax came to 0.74.
Then `O=c1[nH]c(=O)n([C@H]2C[C@H](O)[C@@H](CO)O2)cc1Cl`, with 4.2; and `O=c1[nH]c(=O)n([C@H]2C[C@H](O)[C@@H](CO)O2)cc1C(F)(F)F`, with 8.53.
Then `O=c1[nH]c(=O)n([C@H]2C[C@H](O)[C@@H](CO)O2)cc1F`, with 3.42; and `C=CCc1cn([C@H]2C[C@H](O)[C@@H](CO)O2)c(=O)[nH]c1=O`, with 0.76.
Then `C/C=C/c1cn([C@H]2C[C@H](O)[C@@H](CO)O2)c(=O)[nH]c1=O`, with 0.57; and `O=c1[nH]c(=O)n([C@H]2C[C@H](O)[C@@H](CO)O2)cc1Br`, with 3.51.
For `CCc1cn([C@H]2C[C@H](O)[C@@H](CO)O2)c(=O)[nH]c1=O`, the Vmax was determined as 0.79.
Then `O=c1[nH]c(=O)n([C@H]2C[C@H](O)[C@@H](CO)O2)cc1CO`, with 0.6; and `O=c1[nH]c(=O)n([C@H]2C[C@H](O)[C@@H](CO)O2)cc1I`, with 3.85.
As to `Cc1cn([C@H]2C[C@H](O)[C@@H](CO)O2)c(=O)[nH]c1=O`, the Vmax came to 1.
Then `O=Cc1cn([C@H]2C[C@H](O)[C@@H](CO)O2)c(=O)[nH]c1=O`, with 1.46.
